The values that follow come from PubChem BioAssay.

Activity calls are given as the source filed them.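 How the source made its calls, unless noted: active means viability loss from added drug above about 55%, and viability with drug at most 40%, in both replicates (limit read from the data, passing the limit was not always enough); inconclusive means both conditions met in only one replicate; inactive means neither replicate meets both conditions.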

Assay [1] in a line: reducers of endogenous Her2 protein level, primary screen, SKBR3 breast tumor cells, AlphaScreen, ATP viability (AID 461;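 active means Her2 level under about 52% in both replicate screens, with viability over 70% of control, limit read from the data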;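 on Her2 level: lower value means less Her2 protein in the cells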;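 on viability: percent of carrier control wells set as 100% viability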). The following applies: 18-24 h, measured here: SKBR3 viability, ATP luminescence, at 10 µM.
Assay [2] has as its target Receptor tyrosine-protein kinase erbB-2 (Homo sapiens) (UniProt P04626). The assay is described as above. The following applies: 18-24 h, at 10 µM, stronger effect = lower value.
Assay [3] in a line: SK-BR-3 cell growth inhibitors, pilot screen, 24 h, human (AID 572;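 active means viability at or below 10% of carrier control in both of two separate runs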;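 further: compound exposure lasted between 18 and 24 h rather than exactly 24 h; 100% = carrier-treated control wells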). The conditions noted are these: SK-BR-3 viability, CellTiter-Glo luminescence, at 10 µM, stronger effect = lower value.
Assay [4] can be described thus: HUVEC growth inhibition – cell-based, human, primary screen (AID 575;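 active means viability at or below 30% in both replicate assays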;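 further: 100% = median of untreated cell wells with 0.1% DMSO on each plate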). The conditions noted are these: HUVEC proliferation, CellTiter-Glo luminescence, 72 h; at 10 µM; stronger effect = lower value. Summed up:
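Test system – primary HUVEC, no more than 12 passages · Dosing – one dose, 10 µM final, 0.1% DMSO · Times – 72 h treatment at 37 °C · Measured by – ATP-based CellTiter-Glo luminescent read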

Assay [5] is described as follows: growth inhibitors of H69AR lung tumor, primary screen, human, duplicate replicates (AID 580;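 active means viability at or under a set limit in both replicates, limit being median viability minus 3 SD, cut at about 48% in these data, passing the limit was not always enough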;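 further: 100% = mean luminescence of untreated wells and 0% = no signal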). The conditions noted are these: H69AR lung tumor cells viability, ATP luminescence, 72 h; at 10 µM; stronger effect = lower value.
Assay [6] in a line: reversal of MRP1-mediated doxorubicin resistance, pilot screen, H69AR cells, doxorubicin co-treatment (AID 601). The following applies: CellTiter-Glo, 72 h, at 10 µM; for differential viability (reversal): stronger effect = higher value.
A short description of assay [7]: 384-well plate pilot, post-Golgi transport modulator project, inhibition of yeast transport mutant growth (AID 636; in the data active means inhibition above about 31%). The conditions noted are these: absorbance 615 nm, about 18 h, stronger effect = higher value.
A short description of assay [8]: growth suppression of yeast trafficking mutant, preliminary HTS, modulators of trafficking downstream of Golgi apparatus project, 1536-format plate, OD 615 nm (AID 637; in the data active means inhibition above about 30%). The conditions noted are these: yeast transport mutant growth, absorbance 615 nm, 18 h; stronger effect = higher value.
Setting [9] is: H69AR cells + 2 uM doxorubicin, measured here: viability with 2 uM doxorubicin, stronger effect = lower value.
The mark [10] stands for this setting: H69AR cells, compound alone cytotoxicity.

Sequence of Receptor tyrosine-protein kinase erbB-2 (Homo sapiens) (P04626 whole entry, looked up): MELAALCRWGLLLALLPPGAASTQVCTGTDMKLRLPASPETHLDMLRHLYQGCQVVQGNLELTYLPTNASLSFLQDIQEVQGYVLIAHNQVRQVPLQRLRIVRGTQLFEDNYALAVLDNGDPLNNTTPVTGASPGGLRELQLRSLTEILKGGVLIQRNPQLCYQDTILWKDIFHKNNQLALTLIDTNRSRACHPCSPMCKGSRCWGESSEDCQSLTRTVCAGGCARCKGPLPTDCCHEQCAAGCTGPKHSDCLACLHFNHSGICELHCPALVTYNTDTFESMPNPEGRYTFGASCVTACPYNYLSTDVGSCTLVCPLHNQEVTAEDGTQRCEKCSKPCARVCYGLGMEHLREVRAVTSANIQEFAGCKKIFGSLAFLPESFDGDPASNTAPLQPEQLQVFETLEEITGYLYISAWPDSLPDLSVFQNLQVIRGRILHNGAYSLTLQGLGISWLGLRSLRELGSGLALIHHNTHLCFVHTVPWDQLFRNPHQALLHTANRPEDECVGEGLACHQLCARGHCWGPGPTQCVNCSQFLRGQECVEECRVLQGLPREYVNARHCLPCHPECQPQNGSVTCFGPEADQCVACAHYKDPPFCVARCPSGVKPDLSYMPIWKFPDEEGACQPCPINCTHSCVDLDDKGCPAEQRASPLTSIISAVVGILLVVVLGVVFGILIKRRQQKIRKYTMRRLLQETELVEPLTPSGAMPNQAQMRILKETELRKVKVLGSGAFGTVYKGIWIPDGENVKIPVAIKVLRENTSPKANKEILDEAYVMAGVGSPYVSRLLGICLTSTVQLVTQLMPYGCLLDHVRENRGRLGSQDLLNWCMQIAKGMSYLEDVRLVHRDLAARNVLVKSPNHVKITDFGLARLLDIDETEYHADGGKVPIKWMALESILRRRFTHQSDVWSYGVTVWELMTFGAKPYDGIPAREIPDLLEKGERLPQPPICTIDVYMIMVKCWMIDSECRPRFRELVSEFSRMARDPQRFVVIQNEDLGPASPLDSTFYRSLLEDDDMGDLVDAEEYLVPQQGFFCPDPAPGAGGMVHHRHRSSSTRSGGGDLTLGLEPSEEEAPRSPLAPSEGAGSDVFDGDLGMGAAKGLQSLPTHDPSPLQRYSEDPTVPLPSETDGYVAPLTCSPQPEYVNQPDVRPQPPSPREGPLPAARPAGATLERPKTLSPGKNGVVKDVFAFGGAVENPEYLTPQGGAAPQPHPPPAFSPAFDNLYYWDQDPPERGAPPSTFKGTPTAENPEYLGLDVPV

As for `CCn1c(C(=O)N2CCCC(C(=O)O)C2)cc2sccc21` (stereo not given), the viability is 103% in assay [1]; 103% (inactive) in assay [3]; 101% (inactive) in assay [4]; 93.8% (inactive) in assay [5]; 87.4% in assay [6] (setting [9]); 93.8% in assay [6] (setting [10]). Also, the Her2 level in assay [2] was 98.5% (inactive). Also, the differential viability (reversal) in assay [6] (H69AR cells + 2 uM doxorubicin) was 6.41% (inactive). Further, the inhibition in assay [7] was 0.53% (inactive); in assay [8], -1.15% (inactive).
For `CCOC(=O)CSc1nc2cc(C(=O)N3CCC(C(N)=O)CC3)ccc2c(=O)n1-c1ccccc1`, the viability in assay [1] was 98%; in assay [3] it was 98% (inactive); in assay [4] it was 76.5% (inactive); in assay [5], 100% (inactive); in assay [6] (setting [9]) it was 92.4%; in assay [6] (setting [10]) it was 100%. Besides, the Her2 level in assay [2] was 95% (inactive). Also, in assay [6] (H69AR cells + 2 uM doxorubicin), the differential viability (reversal) was 7.63% (inactive). For the same molecule, the inhibition in assay [7] is -3.95% (inactive); in assay [8] it was -4.17% (inactive).
As for `COc1ccccc1CC(NC(C)=O)C(=O)NC1CCN(c2nnnn2-c2ccccc2)CC1` (stereo not given), the viability in assay [1] is 97%; in assay [3] it was 97% (inactive); in assay [4] it was 94.8% (inactive); in assay [5], 96.5% (inactive); in assay [6] (setting [9]), 97.5%; in assay [6] (setting [10]), 96.5%. In addition, the Her2 level in assay [2] is 102% (inactive). Also, the differential viability (reversal) in assay [6] (H69AR cells + 2 uM doxorubicin) is -1.01% (inactive). In addition, the inhibition was -0.95% (inactive) in assay [7] and 0% (inactive) in assay [8].
`COc1ccc(N2CCN(C(=O)CSc3nnc(Cn4nnc5ccccc54)n3C)CC2)cc1`: the viability was 99.5% in assay [1]; 99.5% (inactive) in assay [3]; 108% (inactive) in assay [4]; 103% (inactive) in assay [5]; 92.1% in assay [6] (setting [9]); 103% in assay [6] (setting [10]). Moreover, the Her2 level in assay [2] is 111% (inactive). For the same molecule, the differential viability (reversal) in assay [6] (H69AR cells + 2 uM doxorubicin) is 11.4% (inactive). The inhibition was -1.97% (inactive) in assay [7] and -6.61% (inactive) in assay [8].
For `CCCc1cc(Nc2cccc(OC)c2)n2ncnc2n1`, the viability in assay [1] was 83%; in assay [3], 83% (inactive); in assay [4], 94.6% (inactive); in assay [5] it was 81.2% (inactive); in assay [6] (setting [9]) it was 81.8%; in assay [6] (setting [10]), 81.2%. In addition, the Her2 level in assay [2] was 129% (inactive). Also, the differential viability (reversal) in assay [6] (H69AR cells + 2 uM doxorubicin) was -0.635% (inactive). Moreover, the inhibition is -4.1% (inactive) in assay [7] and -5% (inactive) in assay [8].
Consider `Cc1ccc(-n2c(SCC3CCCCO3)nnc2-c2ccco2)cc1` (stereo not given), for which the viability was 89% in assay [1]; 89% (inactive) in assay [3]; 102% (inactive) in assay [4]; 91.4% (inactive) in assay [5]; 75.9% in assay [6] (setting [9]); 91.4% in assay [6] (setting [10]). Moreover, the Her2 level in assay [2] is 83% (inactive). Also, in assay [6] (H69AR cells + 2 uM doxorubicin), the differential viability (reversal) was 15.5% (inactive). For the same molecule, the inhibition in assay [7] was 0% (inactive); in assay [8], -8.5% (inactive).
For `CCOc1ccc(-c2nc(S(=O)(=O)c3ccccc3)c(NCc3cccnc3)o2)cc1`, the viability in assay [1] is 97%; in assay [3], 97% (inactive); in assay [4], 94.2% (inactive); in assay [5] it was 97.6% (inactive); in assay [6] (setting [9]), 91.4%; in assay [6] (setting [10]), 97.6%. Also, the Her2 level in assay [2] is 94% (inactive). For the same molecule, in assay [6] (H69AR cells + 2 uM doxorubicin), the differential viability (reversal) is 6.18% (inactive). In addition, the figures for the inhibition in assay [7] and in assay [8] were 1.33% (inactive) and -1.13% (inactive), respectively.
As for `O=C(C1=C(O)C(=O)N(Cc2ccccc2)C1c1ccncc1)c1ccco1` (stereo not given), the viability in assay [1] is 97.5%; in assay [3] it was 97.5% (inactive); in assay [4], 109% (inactive); in assay [5], 104% (inactive); in assay [6] (setting [9]), 101%; in assay [6] (setting [10]), 104%. Further, the Her2 level in assay [2] was 111% (inactive). For the same molecule, in assay [6] (H69AR cells + 2 uM doxorubicin), the differential viability (reversal) was 3.21% (inactive). The inhibition in assay [7] is -0.26% (inactive); in assay [8] it was -5.33% (inactive).
On to `O=C(CSc1ncnc2ccccc12)N1CCN(c2ccccc2)CC1`, for which the viability is 102% in assay [1]; 102% (inactive) in assay [3]; 94.1% (inactive) in assay [4]; 82.7% (inactive) in assay [5]; 78.1% in assay [6] (setting [9]); 82.7% in assay [6] (setting [10]). Moreover, the Her2 level in assay [2] is 92.5% (inactive). In addition, the differential viability (reversal) in assay [6] (H69AR cells + 2 uM doxorubicin) was 4.57% (inactive). The values for the inhibition in assay [7] and in assay [8] were -1.05% (inactive) and -8.73% (inactive), respectively.
Take `CCn1c(C(Cc2ccccc2)NC(=O)COC)nc2ccccc21` (stereo not given): the viability in assay [1] was 102%; in assay [3], 102% (inactive); in assay [4], 102% (inactive); in assay [5], 87.4% (inactive); in assay [6] (setting [9]), 78.6%; in assay [6] (setting [10]) it was 87.4%. For the same molecule, the Her2 level in assay [2] is 92% (inactive). The differential viability (reversal) in assay [6] (H69AR cells + 2 uM doxorubicin) was 8.84% (inactive). The inhibition in assay [7] was -6.13% (inactive); in assay [8], 4% (inactive).
Regarding `CCCCn1c(CN2CCN(CCO)CC2)nc2ccccc21`, the viability in assay [1] is 84%; in assay [3], 84% (inactive); in assay [4], 91.8% (inactive); in assay [5], 96% (inactive); in assay [6] (setting [9]), 90.7%; in assay [6] (setting [10]) it was 96%. In addition, the Her2 level in assay [2] is 92% (inactive). The differential viability (reversal) in assay [6] (H69AR cells + 2 uM doxorubicin) was 5.24% (inactive). The results for the inhibition in assay [7] and in assay [8] were -0.39% (inactive) and -6.55% (inactive), respectively.
For `Nc1nnc(SCCOc2ccccc2)s1`, the viability was 86.5% in assay [1]; 86.5% (inactive) in assay [3]; 72.1% (inactive) in assay [4]; 97.4% (inactive) in assay [5]; 88.2% in assay [6] (setting [9]); 97.4% in assay [6] (setting [10]). The Her2 level in assay [2] was 80% (inactive). In addition, the differential viability (reversal) in assay [6] (H69AR cells + 2 uM doxorubicin) was 9.2% (inactive). For the same molecule, the inhibition is -3.82% (inactive) in assay [7] and -2.73% (inactive) in assay [8].
In the case of `COCCNC(=O)c1c(N)n(/N=C/c2cccs2)c2nc3ccccc3nc12`, the viability was 110% in assay [1]; 110% (inactive) in assay [3]; 78.2% (inactive) in assay [4]; 74.7% (inactive) in assay [5]; 74.4% in assay [6] (setting [9]); 74.7% in assay [6] (setting [10]). Moreover, the Her2 level in assay [2] was 75.5% (inactive). Besides, the differential viability (reversal) in assay [6] (H69AR cells + 2 uM doxorubicin) is 0.24% (inactive). Moreover, the inhibition in assay [7] was 0.66% (inactive); in assay [8], 3.11% (inactive).
Regarding `CCCS(=O)(=O)C(=C1Nc2ccccc2N1)S(=O)(=O)CCC`, the viability in assay [1] was 105%; in assay [3], 105% (inactive); in assay [4] it was 93.4% (inactive); in assay [5], 103% (inactive); in assay [6] (setting [9]) it was 89.8%; in assay [6] (setting [10]), 103%. Further, in assay [2], the Her2 level is 97.5% (inactive). Moreover, in assay [6] (H69AR cells + 2 uM doxorubicin), the differential viability (reversal) was 12.9% (inactive). Moreover, the inhibition in assay [7] is -5.68% (inactive); in assay [8], 4.13% (inactive).
